Peptide text beside a SMILES is read from it. * marks the point of attachment. Boc = CC(C)(C)OC(=O)*; Acm = CC(=O)NC*
Tests used:
[1] = biological target: T1, Vitamin K-dependent gamma-carboxylase (Rattus norvegicus) (UniProt O88496); assay: Evaluated as substrate for the rat liver microsomal vitamin K dependent carboxylase by dpm incorporation at 0.125 mM
T1 sequence (whole entry): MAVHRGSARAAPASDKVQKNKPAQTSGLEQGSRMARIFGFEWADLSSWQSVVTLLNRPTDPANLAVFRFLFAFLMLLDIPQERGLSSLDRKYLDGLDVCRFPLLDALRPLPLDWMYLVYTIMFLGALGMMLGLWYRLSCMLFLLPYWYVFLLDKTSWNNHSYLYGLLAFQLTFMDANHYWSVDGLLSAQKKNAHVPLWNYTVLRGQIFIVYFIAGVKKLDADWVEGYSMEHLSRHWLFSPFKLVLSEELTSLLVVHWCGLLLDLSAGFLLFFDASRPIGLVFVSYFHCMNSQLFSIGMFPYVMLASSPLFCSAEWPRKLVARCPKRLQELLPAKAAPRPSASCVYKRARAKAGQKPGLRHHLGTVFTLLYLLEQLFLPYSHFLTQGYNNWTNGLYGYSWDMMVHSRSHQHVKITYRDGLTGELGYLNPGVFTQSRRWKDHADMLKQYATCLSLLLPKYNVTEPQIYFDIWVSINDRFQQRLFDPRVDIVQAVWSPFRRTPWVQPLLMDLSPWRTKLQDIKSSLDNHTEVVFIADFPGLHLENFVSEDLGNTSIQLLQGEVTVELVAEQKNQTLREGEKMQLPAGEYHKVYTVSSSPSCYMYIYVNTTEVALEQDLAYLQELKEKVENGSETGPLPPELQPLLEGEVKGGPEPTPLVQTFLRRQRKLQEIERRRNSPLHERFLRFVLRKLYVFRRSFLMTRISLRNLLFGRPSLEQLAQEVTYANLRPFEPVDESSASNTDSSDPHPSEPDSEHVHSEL
Outline: (§1)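 Rat liver microsomal carboxylase with the peptide as substrate. Incubations ran 60 min at 17 °C in duplicate and were averaged. Read-out was dpm incorporated, with the no-vitamin K blank subtracted. The enzyme requires oxygen, reduced vitamin K and carbon dioxide.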

[2] = biological target: T1, Vitamin K-dependent gamma-carboxylase (Rattus norvegicus); assay: Evaluated as substrate for the rat liver microsomal vitamin K dependent carboxylase by dpm incorporation at 0.25 mM; outline: as §1
[3] = biological target: T1, Vitamin K-dependent gamma-carboxylase (Rattus norvegicus); assay: Evaluated as substrate for the rat liver microsomal vitamin K dependent carboxylase by dpm incorporation at 0.0625 mM; outline: as §1
[4] = biological target: T1, Vitamin K-dependent gamma-carboxylase (Rattus norvegicus); assay: Substrate activity was determined for the rat liver microsomal vitamin K dependent carboxylase by dpm incorporation at 0.25 mM; outline: as §1
[5] = biological target: T1, Vitamin K-dependent gamma-carboxylase (Rattus norvegicus); assay: Substrate activity was determined for the rat liver microsomal vitamin K dependent carboxylase by dpm incorporation at 0.125 mM; outline: as §1
[6] = biological target: T1, Vitamin K-dependent gamma-carboxylase (Rattus norvegicus); assay: Substrate activity was determined for the rat liver microsomal vitamin K dependent carboxylase by dpm incorporation at 0.0625 mM; outline: as §1
[7] = substrate: CC(C)C[C@H]1NC(=O)[C@H](N)CSSC[C@@H](C(=O)O)NC(=O)[C@@H]2CCCN2C(=O)[C@@H](CCC(=O)O)NC(=O)[C@H](CCC(=O)O)NC1=O; assay: Binding affinity was evaluated for the compound against Vitamin K dependent carboxylase

Row | Molecule | Activity [1] | Activity [2] | Activity [3] | Activity [4] | Activity [5] | Activity [6] | Km [7] [µM]
1 | COC(=O)[C@H](CC(C)C)NC(=O)[C@H](CCC(=O)O)NC(=O)[C@H](CCC(=O)O)NC(=O)OC(C)(C)C (Boc-Glu-Glu-Leu-OMe) | 5770 | 11400 | 3020 |  |  |  | 
2 | CC(=O)NCSC[C@H](NC(=O)[C@H](CCC(=O)O)NC(=O)[C@H](CCCN=C(N)N)NC(=O)[C@H](CCC(=O)O)NC(=O)[C@H](CC(C)C)NC(=O)[C@@H](N)CC(N)=O)C(=O)N[C@@H](CC(C)C)C(=O)N[C@@H](CCC(=O)O)C(=O)N[C@@H](CCC(=O)O)C(=O)N1CCC[C@H]1C(=O)N[C@@H](CSCNC(C)=O)C(=O)N[C@@H](CO)C(=O)N[C@@H](CCCN=C(N)N)C(=O)N[C@@H](CCC(=O)O)C(=O)N[C@@H](CCC(=O)O)C(=O)N[C@@H](C)C(=O)N[C@@H](Cc1ccccc1)C(=O)O (H-NLEREC(Acm)LEEPC(Acm)SREEAF-OH) |  |  |  | 2380 | 920 | 480 | 
3 | CC(C)C[C@H](NC(=O)[C@@H](N)CC(N)=O)C(=O)N[C@@H](CCC(=O)O)C(=O)N[C@@H](CCCN=C(N)N)C(=O)N[C@@H](CCC(=O)O)C(=O)N[C@@H]1CSSC[C@@H](C(=O)N[C@@H](CO)C(=O)N[C@@H](CCCN=C(N)N)C(=O)N[C@@H](CCC(=O)O)C(=O)N[C@@H](CCC(=O)O)C(=O)N[C@@H](C)C(=O)N[C@@H](Cc2ccccc2)C(=O)O)NC(=O)[C@@H]2CCCN2C(=O)[C@@H](CCC(=O)O)NC(=O)[C@H](CCC(=O)O)NC(=O)[C@@H](CC(C)C)NC1=O |  |  |  | 810 | 480 | 240 | 
4 | Vitamin K-dependent gamma-carboxylase (Rattus norvegicus), O88496 (protein) MAVHRGSARAAPASDKVQKNKPAQTSGLEQGSRMARIFGFEWADLSSWQSVVTLLNRPTDPANLAVFRFLFAFLMLLDIPQERGLSSLDRKYLDGLDVCRFPLLDALRPLPLDWMYLVYTIMFLGALGMMLGLWYRLSCMLFLLPYWYVFLLDKTSWNNHSYLYGLLAFQLTFMDANHYWSVDGLLSAQKKNAHVPLWNYTVLRGQIFIVYFIAGVKKLDADWVEGYSMEHLSRHWLFSPFKLVLSEELTSLLVVHWCGLLLDLSAGFLLFFDASRPIGLVFVSYFHCMNSQLFSIGMFPYVMLASSPLFCSAEWPRKLVARCPKRLQELLPAKAAPRPSASCVYKRARAKAGQKPGLRHHLGTVFTLLYLLEQLFLPYSHFLTQGYNNWTNGLYGYSWDMMVHSRSHQHVKITYRDGLTGELGYLNPGVFTQSRRWKDHADMLKQYATCLSLLLPKYNVTEPQIYFDIWVSINDRFQQRLFDPRVDIVQAVWSPFRRTPWVQPLLMDLSPWRTKLQDIKSSLDNHTEVVFIADFPGLHLENFVSEDLGNTSIQLLQGEVTVELVAEQKNQTLREGEKMQLPAGEYHKVYTVSSSPSCYMYIYVNTTEVALEQDLAYLQELKEKVENGSETGPLPPELQPLLEGEVKGGPEPTPLVQTFLRRQRKLQEIERRRNSPLHERFLRFVLRKLYVFRRSFLMTRISLRNLLFGRPSLEQLAQEVTYANLRPFEPVDESSASNTDSSDPHPSEPDSEHVHSEL |  |  |  |  |  |  | 3000

— ChEMBL document CHEMBL1123864, “Synthetic bovine prothrombin precursor 13-29 for studies of vitamin K dependent carboxylase” (J Med Chem, 1987)
